Screens as filed in PubChem.
Only some compounds are listed: those with a hit (about 1.6% of all), similar ones and a draw of the others.
TLR9-MyD88 block: inhibitors of TLR9-MyD88 association in cells, primary screen, cell-based, CHO, BLA complementation, fluorescence. Toll-like receptor 9 (Homo sapiens) + Myeloid differentiation primary response protein …. CCF4 FRET ratio. inhibition, % at 4.98 µM. 0.21% of 340,000 active;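 active = inhibition above the mean over all tested compounds plus 3 SD, cut at about 21% in these data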;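 also: 0% = DMSO only wells and 100% = clavulanate BLA inhibitor control wells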
NOD2-RIPK2 inh: NOD2-RIPK2 binding disruptors in cells, primary screen, fluorescence, CHO cells, BLA complementation. Receptor-interacting serine/threonine-protein kinase 2 (Homo sapiens), O43353. 0.38% of 360,000 active. inhibition, % at 4.98 µM. CCF4 ratio; in the data active = inhibition above about 21%;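 also: 0% = vehicle only and 100% = reference blocker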
SR-BI uptake up: activators of SR-BI mediated DiI-HDL uptake, primary screen, ldlA[mSR-BI] CHO cells, DiI fluorescence; activation, % at 12.5 µM; 3 h; 100 = double the neutral-control signal; 0.096% of 320,000 active;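 active = mean replicate activation of at least 60% and every replicate at or above 60%; inconclusive = mean or all-replicate condition met, but not both; inactive = mean below 60% and not all replicates reaching 60%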;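 also: 0% = median plate neutral-control signal and 100% = twice that signal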
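system = CHO ldlA[mSR-BI] cells, LDL receptor-null, SR-BI overexpressing | medium = Ham's F12 with 0.5% BSA, HEPES 25 mM, pH 7.4 | probe or stimulus = DiI-HDL 10 µg/mL | compound dosing = single-point compound dose | incubation = compound exposure 3 h, 37 °C | technique = DiI fluorescence, bottom read | read-out = cell-associated DiI fluorescence as measure of HDL uptake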
Lipid droplet: inhibitors of hepatocyte lipid droplet formation, primary screen, imaging, high-throughput imaging, BODIPY stain; AML12 mouse hepatocytes, oleate lipid droplets; inhibition, % at 6.5 µM; 0.4% of 240,000 active; AID 1656, 2009;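 active = lipid droplet intensity inhibited by at least 50%, with more than 500 cells counted; inconclusive = wells with under 300 cells, treated as cytotoxic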
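Assay system: AML12 hepatocytes (mouse) / Also added: 100 µM oleic acid challenge / Times: overnight treatment with compound plus oleate / Detection: high-content imaging of BODIPY-stained droplets and DAPI nuclei / Evaluation: % inhibition of lipid droplet signal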
SR-BI DiI inh: inhibitors of SR-BI mediated HDL lipid uptake, primary screen, ldlA[mSR-BI] cells, fluorescence, single point | ldlA[mSR-BI] CHO cells, DiI-HDL uptake fluorescence, 3 h | inhibition, % at 12.5 µM | 0.96% of 320,000 active;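 active = mean replicate inhibition of at least 70% and a set share of replicates each scoring 70 or more; inconclusive = meets just one of the two criteria; inactive = fails both criteria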;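 also: 0% = median of neutral control wells and 100% = median of positive control wells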
TLR4-MyD88 BLA: inhibitors of TLR4-MyD88 association in cells, primary screen, cell-based, HeLa CL3-4, BLA complementation, FRET ratio. Toll-like receptor 4 (Homo sapiens) + Myeloid differentiation primary response protein …. HeLa CL3-4 TLR4/MyD88 BLA complementation. inhibition, % at 8.4 µM. 0.18% of 200,000 active. AID 861, 2007; in the data active = inhibition above about 25%;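 also: 0% = vehicle and 100% = reference inhibitor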
Lipid drop inh: hepatocyte lipid droplet accumulation inhibitors, confirmation, imaging, AML12 mouse hepatocytes, single concentration, high-content. shares compounds with Lipid droplet. BODIPY lipid droplet imaging; droplets induced with 100 µM oleic acid. AID 463183, 2010. inhibition, % at 5.2 µM. 65% of 870 active;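 active = inhibition of lipid droplet metric at least 50%, with more than 300 cells in each of four replicates; inconclusive = wells under 300 cells, flagged as toxic or low count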;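 also: plate controls were DMSO with oleic acid for no effect and 5 µM Triacsin-C for full effect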
AML12 cytotox: AML12 hepatocyte cytotoxicity, counter-screen for hepatic lipid droplet formation project, imaging, DAPI nuclear morphology imaging; shares compounds with Lipid droplet; AML12 mouse hepatocytes; hits give high values; cells fed 100 µM oleate overnight; z-score at 5 µM; 3% of 870 active; AID 463200, 2010; in the data active = z-score above about 6.3;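 also: compound exposure lasted overnight at 37 °C before fixation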
AML12 tox ATP: AML12 hepatocyte cytotoxicity, confirmation, cytotoxicity control for hepatic lipid droplet formation project, cell-based, single concentration. shares compounds with Lipid droplet. AML12 mouse hepatocyte viability, ATP luminescence; cells loaded with 100 µM oleic acid. cytotoxicity, % at 50 µM. 530 tested, under 10 active. AID 463219, 2010;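 active = cytotoxicity above 50% in each of four replicates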;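 also: compound exposure lasted overnight at 37 °C before the ATP read; 0% = DMSO-treated cells and 100% = wells with no cells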
An asterisk follows results filed as active; ? = inconclusive; / = not tested or not shown.

SMILES	TLR9-MyD88 block	NOD2-RIPK2 inh	SR-BI uptake up	Lipid droplet	SR-BI DiI inh	TLR4-MyD88 BLA	Lipid drop inh	AML12 cytotox	AML12 tox ATP
CCOc1ccc(C(C)NC(=O)c2cccs2)cc1OCC (stereo unspecified)	/	6	/	/	/	/	/	/	/
Cc1cc(O)c(C)c(O)c1/C=N/NC(=O)c1cccnc1	4	6	-4	59*	4	/	0	-1.1	/
CCCNC(=O)C1(C)CCN(C(=O)c2sccc2C)C1 (stereo unspecified)	/	-3	/	/	/	/	/	/	/
CCCCCCCNC(=O)C1(CC2CC(c3ccc(Cl)cc3)=NO2)CCN(C(=O)c2cc(OCC)c(OCC)c(OCC)c2)CC1 (stereo unspecified)	1	-6	-31	50*	31	/	90*	-1.7	-3
CCOc1ccc(CCNC(=O)CN2CCN(Cc3ccc(F)cc3)C2=O)cc1OCC	1	3	-65	69*	65	12	104*	-0.21	13
Cc1cccc(NC(=O)[C@H](C)NC(=O)[C@@H]2Cc3ccccc3CN2C(=O)OC(C)(C)C)c1	0	-10	19	62*	-19	/	100*	0.47	12
Cc1ccc(C)c(NS(=O)(=O)c2cc(C(=O)Nc3ccccc3-c3ccccc3)ccc2Cl)c1	-9	1	-2	/	2	-3	/	/	/
COc1ccc(NC(=O)Cc2c(Sc3ccccc3)c3ccccc3n2C)cc1	-10	-2	-9	61*	9	5	91*	0.35	8
CCOc1ccc(CCNC(=O)COC(=O)c2ccc(OC)c(OC)c2OC)cc1OCC	-3	6	-21	77*	21	12	109*	-0.68	10
O=C(CSCC(=O)N1CCCCC1)Nc1nc(-c2ccccc2)c(-c2ccccc2)s1	-8	-12	-38	89*	38	7	104*	-0.91	-2
O=C(OCc1cc(=O)oc2cc(O)ccc12)c1cc(S(=O)(=O)N2CCOCC2)ccc1F	5	7	-40	/	40	/	/	/	/
COc1ccc(OC)c(Nc2nc(-c3sc(NC(=O)c4ccccc4)nc3C)cs2)c1	/	/	/	/	/	5	/	/	/
COc1cccc(OC)c1C(=O)Nc1cccnc1	10	3	-2	7	2	1	/	/	/
C[C@H](NC(=O)C1CCN(S(=O)(=O)c2ccccc2)CC1)C(=O)NCc1ccncc1	-1	1	/	/	/	/	/	/	/
O=C(Nc1ccc2c(c1)OCCO2)C1CCCN1C(=O)Nc1ccc(F)cc1 (stereo unspecified)	-9	8	-9	-5	9	/	/	/	/
CSc1c(CC(=O)Nc2ccccc2C(F)(F)F)n(Cc2ccccc2)c2ccccc12	2	-4	9	69*	-9	-4	104*	0.47	/
COc1ccc2c(c1)O[C@@H](c1cccc(C(F)(F)F)c1)[C@H](OC(=O)NCCc1ccc(OC)c(OC)c1)C2=O	/	/	/	64*	/	-2	75*	-0.35	/
O=C(Nc1ccccc1)C1Cc2c(-c3ccc(Cl)cc3)ccnc2O1 (stereo unspecified)	/	-1	/	/	/	/	/	/	/
CCOCCCNC(=O)Cn1cnc2c(cnn2-c2ccc(C)c(C)c2)c1=O	-3	1	8	-1	-8	/	/	/	/
Cc1ccc(C(=O)NCCNC(=O)c2ccc(F)cc2)cn1	6	-8	10	14	-10	/	/	/	/
COc1ccccc1-n1c(CNC(=O)c2ccco2)nnc1SCC(=O)Nc1nccs1	6	-6	4	/	-4	6	/	/	/
CCCN(CCC)c1ccc(CC(=O)NC(C)Cc2ccccc2)cc1 (stereo unspecified)	0	4	14	101*	-14	17	109*	-0.95	3
CCN(CC)S(=O)(=O)c1ccc(S(=O)(=O)N(CC(=O)Nc2ccccc2)Cc2ccco2)cc1	0	-1	-54	62*	54	-8	96*	-0.42	11
CC1CCN(C(=O)c2ccc3c(c2NCCO)C(=O)c2ccccc2C3=O)CC1	1	-1	-2	68*	2	-13	109*	-0.38	37
CCN1C(=O)/C(=C2\C=Cc3cc(C)ccc3N2CC)OC1=S	0	-10	6	68*	-6	3	74*	-0.4	2
SMILES	TLR9-MyD88 block	NOD2-RIPK2 inh	SR-BI uptake up	Lipid droplet	SR-BI DiI inh	TLR4-MyD88 BLA	Lipid drop inh	AML12 cytotox	AML12 tox ATP
CCCCN(CCCNC(=O)CN1C(=O)COc2ccccc21)c1ccccc1	-8	2	-34	53*	34	7	103*	-0.38	4
O=C(COC(=O)COc1ccccc1)NC12CC3CC(CC(C3)C1)C2	-6	7	46	/	-46	/	/	/	/
CCOc1ccc(CN(C)C(=O)CNC(=O)c2ccc3ccccc3c2)cc1OC	-1	-6	-32	88*	32	/	107*	-0.23	21
Cc1cccc(NC2=C(NCCO)C(=O)c3ccccc3C2=O)c1	-5	-3	9	89*	-9	-1	97*	0.31	22
COc1ccc(/C=N/N=C2\SCC(=O)N2c2c(C)n(C)n(-c3ccccc3)c2=O)cc1OC	5	-9	0	62*	0	-1	32	-0.53	/
Cc1nn(Cc2ccc(F)cc2)c(C)c1NC(=O)C1c2ccccc2Oc2ccccc21	-3	9	-12	62*	12	9	92*	-0.1	-1
Cc1cc(Oc2ccc(=O)n(C)n2)nc(SCC(N)=O)n1	-5	-8	9	6	-9	/	/	/	/
Cc1nn(-c2ccccc2)c(N2CCCC2)c1/C=N/NC(=O)c1ccccc1O	-5	-7	-55	-25	55	-7	/	/	/
